Myeloid diff 2: compounds promoting myeloid differentiation; AID 624256; ER-HoxA9 myeloid progenitors, lysozyme-GFP differentiation, flow cytometry; 360,000 tested, 1% active; calls only at 10 µM;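 active = normalized GFP-positive differentiation at or above the plate's own cutoff, the solvent-only control mean plus 3 SD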;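 also: cells exposed to compound for four days before flow analysis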
Exocytosis inh: lytic granule exocytosis inhibition; TALL-104 LAMP-1 surface exposure, flow cytometry; cells stimulated with thapsigargin and PMA; inhibition, % at 10 µM; 360,000 tested, 0.66% active; AID 651702;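 active = inhibition above about 55%, limit read from the data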
HNF4A DNA FP: change in binding of human HNF4 alpha to DNA; P41235; HNF4a-FITC DNA binding, fluorescence polarization, 1 h; AID 1224865; activity change, % at 10 µM; 360,000 tested, 0.3% active; in the data active = activity change above about 30%, passing the limit was not always enough
Target sequence (P41235 whole entry, looked up): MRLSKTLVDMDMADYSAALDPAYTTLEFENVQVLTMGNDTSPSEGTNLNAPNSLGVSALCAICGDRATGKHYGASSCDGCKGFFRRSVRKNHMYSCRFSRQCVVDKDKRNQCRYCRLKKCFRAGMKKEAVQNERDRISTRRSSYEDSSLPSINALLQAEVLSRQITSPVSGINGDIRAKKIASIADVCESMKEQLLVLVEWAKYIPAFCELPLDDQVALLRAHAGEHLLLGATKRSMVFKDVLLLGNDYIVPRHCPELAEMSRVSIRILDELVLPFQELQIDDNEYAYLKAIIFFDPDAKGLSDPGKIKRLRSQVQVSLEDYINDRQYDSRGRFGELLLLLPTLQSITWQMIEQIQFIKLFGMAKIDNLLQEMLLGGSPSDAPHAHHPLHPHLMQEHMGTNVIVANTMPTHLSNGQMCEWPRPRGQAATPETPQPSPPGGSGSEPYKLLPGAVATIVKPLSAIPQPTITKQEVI
H9c2 protect: modulators protecting cardiomyocytes from myocardial damage; H9c2 cardiomyocytes, H2O2 injury protection, ATPLite, 2 h; protection from H2O2 cell death, % at 20 µM; 360,000 tested, 0.63% active; AID 588492;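 active = compounds giving at least 50% protection of heart cells from peroxide-induced death in the single-dose screen, raw or plate-pattern-corrected value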;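 also: 0% = DMSO wells with peroxide and 100% = DMSO wells without peroxide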
Pemphigus Ab inh: human desmoglein-3 autoantibody binding inhibition; DSG3-coupled beads, scFv-anti-DSG3-GFP binding, flow cytometry; active compounds read low; binding (percent of control), % at 10 µM; 310,000 tested, 0.48% active;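 active = binding more than 3 SD below its plate's average and above zero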;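 also: hits lower antibody fragment binding to DSG3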
SENP1 inh: blocks the human SENP1 SUMO protease catalytic domain; recombinant SENP1 catalytic domain, CyPet-SUMO1-YPet FRET cleavage; 360,000 tested, 0.21% active; inhibition, % at 10 µM; Q9P0U3;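 active = inhibition at least 30% at 10 µM, raw YFP signal under a set limit, fluorescence ratio 0.5 to 1.5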;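 also: 0% = enzyme with DMSO and 100% = no enzyme wells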
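Material – human SENP1 catalytic domain · Input – SENP1 enzyme, 20 pM final · Compound dosing – single concentration of 10 µM compound, 0.5% DMSO final · Timing – enzyme reaction for 50 min at room temperature, dark · Measured by – FRET fluorescence in CFP and YFP emission channels · Control set – no-enzyme wells low, DMSO-plus-enzyme wells high control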
SENP1 inh conf: confirmation of human SENP1 SUMO protease inhibitors. inhibition, % at 10 µM. 520 tested, 34% active. recombinant SENP1, CyPet-SUMO1-YPet FRET cleavage. shares compounds with SENP1 inh; in the data active = inhibition mostly above about 35%, no sharp cut-off; inactive = mostly below about 32%;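 also: 0% = enzyme with DMSO and 100% = no enzyme control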
SENP1 kin conf: SENP1 (human) inhibition, kinetic confirmation | AID 651690 | recombinant SENP1, CyPet-SUMO1-YPet FRET kinetic cleavage | 520 tested, 26% active | shares compounds with SENP1 inh | inhibition, % at 10 µM; in the data active = inhibition mostly above about 32%, no sharp cut-off; inactive = mostly below about 29%;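 also: 0% = DMSO with enzyme and 100% = no enzyme substrate only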
The depositor's hits bear a star; i = inactive; nt = no result shown; + = active, no number. This is a sample that favours compounds with a hit; in the whole collection about 3% have one here.

SMILES	Myeloid diff 2	Exocytosis inh	HNF4A DNA FP	H9c2 protect	Pemphigus Ab inh	SENP1 inh	SENP1 inh conf	SENP1 kin conf
CCC(C)N=Cc1c(Nc2ccccc2)nc2c(C)cccn2c1=O (centres undefined)	i	0.0	1.4	-7.7	103.1	1.2	nt	nt
CCCCCCCCCCOC(=O)Cn1c(COc2ccccc2C)[n+](C)c2ccccc21	i	79.8*	10.1	-15.0	136.8	1.1	nt	nt
COc1ccc(S(=O)(=O)NCC(=O)N(CC(=O)NCC2CCCO2)Cc2ccc(F)cc2)cc1 (centres undefined)	i	-18.9	-0.3	-6.1	101.3	-0.1	nt	nt
O=C(COc1ccc(Cl)cc1)N/N=C/c1cccc2cccnc12	i	2.8	2.8	37.9	nt	1.1	nt	nt
COc1cccc(C2C3=C(N=c4s/c(=C\c5cccc(O)c5)c(=O)n42)c2ccccc2CC3)c1OC (centres undefined)	i	17.4	10.7	-17.3	77.5	49.5*	26.1	16.8
N#Cc1ccc(CSc2nnc(-c3ccccc3)n2Cc2ccco2)cc1	+	-0.5	4.8	4.3	97.1	0.5	nt	nt
CC1(C(=O)NCc2ccc3c(c2)OCO3)CCN1C(=O)Cc1ccc(Cl)cc1Cl (centres undefined)	i	-3.3	-1.2	4.8	nt	3.0	nt	nt
Cc1nn(-c2ccccc2)c(N)c1C1(O)C(=O)Nc2ccccc21 (centres undefined)	i	-3.1	0.2	-1.3	94.6	1.0	nt	nt
N=c1occ(C(=O)c2cc(F)ccc2O)cc1C(=O)NC1CCCCC1	i	2.8	1.4	-5.5	102.8	30.3*	6.2	13.1
O=C(NNc1c2ccccc2nc2ccccc12)c1ccc(O)cc1	i	1.8	9.3	42.8	96.9	-52.3	nt	nt
CNc1nc(-c2ccc([N+](=O)[O-])cc2)cs1	i	2.1	-1.1	-10.3	nt	43.8*	12.5	11.8
O=C(CSc1cccc[n+]1[O-])Nc1ccc2c(c1)OCO2	i	-0.8	0.2	3.4	106.4	-3.2	nt	nt
C1CCN(CC2CCCCN2)CC1 (centres undefined)	i	3.5	6.1	-1.3	115.2	45.5*	-2.1	0.6
COc1ccc(C(c2nnnn2C(C)(C)C)N2CCN(c3nc4ccccc4s3)CC2)cc1OC (centres undefined)	i	2.0	-0.1	4.8	108.1	-0.4	nt	nt
O=C1NC(=S)SC1=Cc1cc(Br)ccc1O	i	1.2	79.8*	-1.7	100.0	32.1*	96.0*	52.1*
Nc1cccc2c1C(=O)c1ccc(Cl)cc1C2=O	i	4.5	19.2	-2.3	106.0	30.1*	33.0	16.1
CCOC(=O)C1CCCN(S(=O)(=O)c2ccc(Cl)nc2)C1 (centres undefined)	i	6.2	3.4	0.6	104.8	-0.8	nt	nt
COC(=O)Nc1sc2c(c1C(N)=O)CCC(C)C2 (centres undefined)	i	2.8	-0.7	-4.4	108.9	41.2*	-8.3	2.4
CC1(C)CC(=O)C2=C(C1)Nc1ccccc1NC2c1ccccc1F (centres undefined)	i	-5.1	-7.1	-2.0	96.0	36.3*	-1.6	-0.6
CC1=CC(=O)C=C/C1=C(/c1ccc(O)cc1C)c1ccccc1S(=O)(=O)O	i	-3.9	3.5	-0.4	102.5	35.9*	18.3	16.5
CN1/C(=C\C=C(/C#N)C(=O)Nc2ccccc2F)C(C)(C)c2ccccc21	i	-0.4	101.6	-9.1	134.5	-23.1	nt	nt
Cc1nc2ccc(NS(=O)(=O)c3c(F)cc(F)cc3Br)cc2s1	i	-3.4	14.7	-18.3	98.8	43.6*	18.4	17.4
O=C1CCCc2c1cc(C(=O)Nc1ccc(Br)cn1)c(=O)n2-c1ccccc1	i	0.8	-1.4	16.1	102.3	69.8*	-9.9	-8.1
O=C1c2cccc3cc([N+](=O)[O-])cc(c23)C(=O)N1c1ccccc1O	i	-2.4	-3.7	-1.4	105.8	39.8*	17.5	10.3
